Results published in ChEMBL document CHEMBL4024783, “Alkylated Piperazines and Piperazine-Azole Hybrids as Antifungal Agents” (J Med Chem, 2018).
≈ marks a conversion by molar mass, not a printed value.

Key:
Candida albicans [1] = experiment: Antifungal activity against itraconazole and fluconazole resistant Candida albicans ATCC MYA-1237 after 48 hrs by broth dilution method; format: functional; details: Candida albicans, ATCC MYA-1237, 48 h
Outline: (§1)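 CLSI M27-A3 broth microdilution with minor modifications. Overnight YPD culture grown at 35 °C, 200 rpm, adjusted to OD600 0.12, diluted in RPMI 1640 buffered to pH 7.0 with 0.165 M MOPS to a final 1–2 × 10^3 CFU/mL. Test compounds at 0.015–31.3 µg/mL, 48 h at 35 °C, DMSO <1.25%. […] Triplicate.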

Candida albicans [2] = experiment: Antifungal activity against itraconazole and fluconazole susceptible Candida albicans ATCC MYA-2310 after 48 hrs by broth dilution method; format: functional; details: Candida albicans, ATCC MYA-2310, 48 h
Candida albicans [3] = experiment: Antifungal activity against itraconazole and fluconazole resistant Candida albicans ATCC MYA-1003 after 48 hrs by broth dilution method; format: functional; details: Candida albicans, ATCC MYA-1003, 48 h; outline: as §1
Pichia kudriavzevii = experiment: Antifungal activity against Candida krusei ATCC 6258 after 48 hrs by broth dilution method; format: functional; details: Pichia kudriavzevii, ATCC 6258, 48 h
Outline: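 Yeasts tested per CLSI M27-A3 with minor changes. An overnight YPD culture (35 °C, 200 rpm) was adjusted to OD600 0.12 and diluted in MOPS-buffered RPMI 1640 (pH 7.0) to a final 1–2 × 10^3 CFU/mL. Compounds 0.015–31.3 µg/mL, DMSO <1.25%.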

Candida albicans [4] = experiment: Antifungal activity against Candida albicans ATCC 64124 after 48 hrs by broth dilution method; format: functional; details: Candida albicans, ATCC 64124, 48 h; outline: as §1
Candida parapsilosis = experiment: Antifungal activity against Candida parapsilosis ATCC 22019 after 48 hrs by broth dilution method; format: functional; details: Lodderomyces parapsilosis, ATCC 22019, 48 h
Aspergillus nidulans = experiment: Antifungal activity against Aspergillus nidulans ATCC 38163 after 48 hrs by broth dilution method; format: functional; details: Aspergillus nidulans, ATCC 38163, 48 h
Outline: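 A. nidulans run per CLSI M38-A2. PDA spores were filtered through glass wool and counted by hemocytometer. Test range 0.03–31.3 µg/mL in MOPS-buffered RPMI 1640 (pH 7.0), final 5 × 10^5 CFU/mL.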

Nakaseomyces glabratus = experiment: Antifungal activity against Candida glabrata ATCC 2001 after 48 hrs by broth dilution method; format: functional, CBS 138; details: Nakaseomyces glabratus, CBS 138, 48 h
Aspergillus terreus = experiment: Antifungal activity against Aspergillus terreus ATCC MYA-3633 after 48 hrs by broth dilution method; format: functional; details: Aspergillus terreus, ATCC MYA-3633, 48 h
Outline: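 Molds tested per CLSI M38-A2. Spores were harvested from sporulating PDA cultures by filtering through glass wool and counted on a hemocytometer. Serial dilutions (0.03–31.3 µg/mL) were made in RPMI 1640 buffered to pH 7.0 with 0.165 M MOPS, final inoculum 5 × 10^5 CFU/mL.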

Candida albicans [5] = experiment: Antifungal activity against itraconazole and fluconazole susceptible Candida albicans ATCC MYA-2876 after 48 hrs by broth dilution method; format: functional; details: Candida albicans, ATCC MYA-2876, 48 h
Candida albicans [6] = experiment: Antifungal activity against itraconazole and fluconazole resistant Candida albicans ATCC 90819 after 48 hrs by broth dilution method; format: functional; details: Candida albicans, ATCC 90819, 48 h; outline: as §1
Candida albicans [7] = experiment: Antifungal activity against Candida albicans ATCC 10231 after 48 hrs by broth dilution method; format: functional; details: ATCC 10231, 48 h
Aspergillus flavus = experiment: Antifungal activity against Aspergillus flavus ATCC MYA-3631 after 48 hrs by broth dilution method; format: functional; details: ATCC MYA-3631, 48 h

Structure (SMILES)	MIC (Candida albicans [1])	MIC (Candida albicans [2])	MIC (Candida albicans [3])	MIC (Pichia kudriavzevii)	MIC (Candida albicans [4])	MIC (Candida parapsilosis)	MIC (Aspergillus nidulans)	MIC (Nakaseomyces glabratus)	MIC (Aspergillus terreus)	MIC (Candida albicans [5])	MIC (Candida albicans [6])	MIC (Candida albicans [7])	MIC (Aspergillus flavus)
CCCCCCCCCCN1CCNCC1	68.9 µM (≈ 15.6 µg/mL)	68.9 µM (≈ 15.6 µg/mL)	68.9 µM (≈ 15.6 µg/mL)	34.5 µM (≈ 7.81 µg/mL)	68.9 µM (≈ 15.6 µg/mL)	68.9 µM (≈ 15.6 µg/mL)	68.9 µM (≈ 15.6 µg/mL)	34.5 µM (≈ 7.81 µg/mL)	68.9 µM (≈ 15.6 µg/mL)	68.9 µM (≈ 15.6 µg/mL)	68.9 µM (≈ 15.6 µg/mL)	68.9 µM (≈ 15.6 µg/mL)	138 µM (≈ 31.3 µg/mL)
CCCCCN1CCNCC1	> 200 µM	> 200 µM	> 200 µM	> 200 µM	> 200 µM	> 200 µM	> 200 µM	> 200 µM	> 200 µM	> 200 µM	> 200 µM	> 200 µM	> 200 µM
CCCCCCCCCN1CCN(CC(O)(Cn2cncn2)c2ccc(F)cc2F)CC1 (configuration not stated)	35.2 µM (≈ 15.8 µg/mL)	35.2 µM (≈ 15.8 µg/mL)	35.2 µM (≈ 15.8 µg/mL)	2.2 µM (≈ 0.989 µg/mL)	17.6 µM (≈ 7.91 µg/mL)	0.55 µM (≈ 0.247 µg/mL)	2.2 µM (≈ 0.989 µg/mL)	8.8 µM (≈ 3.96 µg/mL)	4.4 µM (≈ 1.98 µg/mL)	8.8 µM (≈ 3.96 µg/mL)	17.6 µM (≈ 7.91 µg/mL)	2.2 µM (≈ 0.989 µg/mL)	1.1 µM (≈ 0.495 µg/mL)
CCCCCCCCCCCCCCN1CCOCC1	> 110 µM	> 110 µM	> 110 µM	> 110 µM	> 110 µM	> 110 µM	> 110 µM	> 110 µM	> 110 µM	> 110 µM	> 110 µM	> 110 µM	> 110 µM
CN1CCN(CC(O)(Cn2cncn2)c2ccc(F)cc2F)CC1 (configuration not stated)	92.8 µM (≈ 31.3 µg/mL)	23.1 µM (≈ 7.79 µg/mL)	92.8 µM (≈ 31.3 µg/mL)	46.2 µM (≈ 15.6 µg/mL)	92.8 µM (≈ 31.3 µg/mL)	2.9 µM (≈ 0.978 µg/mL)	2.9 µM (≈ 0.978 µg/mL)	92.8 µM (≈ 31.3 µg/mL)	92.8 µM (≈ 31.3 µg/mL)	23.1 µM (≈ 7.79 µg/mL)	92.8 µM (≈ 31.3 µg/mL)	23.1 µM (≈ 7.79 µg/mL)	92.8 µM (≈ 31.3 µg/mL)
CCCCCCCCCCCCCCN1CCN(CC(O)(Cn2cncn2)c2ccc(F)cc2F)CC1 (configuration not stated)	7.5 µM (≈ 3.9 µg/mL)	7.5 µM (≈ 3.9 µg/mL)	3.8 µM (≈ 1.97 µg/mL)	1.9 µM (≈ 0.987 µg/mL)	60.2 µM (≈ 31.3 µg/mL)	> 60.2 µM	3.8 µM (≈ 1.97 µg/mL)	> 60.2 µM	1.9 µM (≈ 0.987 µg/mL)	15 µM (≈ 7.8 µg/mL)	3.8 µM (≈ 1.97 µg/mL)	3.8 µM (≈ 1.97 µg/mL)	0.9 µM (≈ 0.468 µg/mL)
CN1CCNCC1 [METHYLPIPERAZINE]	> 312 µM	> 312 µM	> 312 µM	> 312 µM	> 312 µM	> 312 µM	> 312 µM	> 312 µM	> 312 µM	> 312 µM	> 312 µM	> 312 µM	> 312 µM
CCCCCCCCCCCN1CCN(CC(O)(Cn2cncn2)c2ccc(F)cc2F)CC1 (configuration not stated)	32.8 µM (≈ 15.7 µg/mL)	32.8 µM (≈ 15.7 µg/mL)	32.8 µM (≈ 15.7 µg/mL)	4.1 µM (≈ 1.96 µg/mL)	32.8 µM (≈ 15.7 µg/mL)	0.5 µM (≈ 0.239 µg/mL)	4.1 µM (≈ 1.96 µg/mL)	8.2 µM (≈ 3.92 µg/mL)	4.1 µM (≈ 1.96 µg/mL)	16.4 µM (≈ 7.83 µg/mL)	32.8 µM (≈ 15.7 µg/mL)	4.1 µM (≈ 1.96 µg/mL)	4.1 µM (≈ 1.96 µg/mL)
CCCCCN1CCN(CC(O)(Cn2cncn2)c2ccc(F)cc2F)CC1 (configuration not stated)	> 79.5 µM	> 79.5 µM	> 79.5 µM	> 79.5 µM	> 79.5 µM	39.6 µM (≈ 15.6 µg/mL)	> 79.5 µM	> 79.5 µM	> 79.5 µM	> 79.5 µM	79.5 µM (≈ 31.3 µg/mL)	> 79.5 µM	> 79.5 µM
